Compound activity: PubChem, several laboratories
Shown is part of a subset that was picked to be rich in hits.
UPR CHOP act – apoptotic UPR (CHOP) activation | CHO-CHOP luciferase reporter, luminescence; percent of tunicamycin response over DMSO baseline | activation, % at 10 µM | actives 0.34% (n = 330,000) | AID 449763;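 active = at 10 µM dose, activation of 40% or more, normalized to positive control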
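Assay system: CHO cells with stable CHOP pathway luciferase reporter; Buffer or medium: F12 plus 10% serum; Times: 16-18 h cell attachment, then 6 h compound exposure, 37 °C; Signal: luciferase luminescence; Read-out basis: percent activation relative to tunicamycin control; Control set: tunicamycin high control, DMSO low control.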
UPR XBP1 act – adaptive UPR (XBP1) activation; AID 463104; actives 0.33% (n = 330,000); CHO-XBP1 luciferase reporter, IRE1-XBP1 UPR activation, luminescence; percent of tunicamycin response, DMSO as zero; activation, % at 20 µM;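 active = versus positive control, 20 µM dose yields 30% or more activation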
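Assay system: IRE1-XBP1 luciferase reporter CHO line. Input: 1000 cells/well. Buffer or medium: F12 with 10% serum. Doses: 20 µM, 1% DMSO. Times: overnight seeding at 37 °C, 6 h compound treatment at 37 °C. Technique: Steady-Glo luciferase glow luminescence, 10 min after reagent addition.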
hiPSC survival – hiPSC single-cell survival enhancement | actives 0.044% (n = 360,000) | AID 602274 | survival enhancement, % at 20 µM | ATPlite luminescence; 100% = ROCK inhibitor wells, 0% = DMSO; in the data active = survival enhancement above about 18%;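 also: cells exposed to compounds for 16 hours before the ATP read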
Cardio protect – modulators protecting cardiomyocytes from myocardial damage | H9c2 cardiomyocytes, H2O2 injury protection, ATPLite, 2 h | protection from H2O2 cell death, % at 20 µM | actives 0.63% (n = 360,000) | AID 588492;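 active = compounds giving at least 50% protection of heart cells from peroxide-induced death in the single-dose screen, raw or plate-pattern-corrected value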
CHOP inh – inhibitors of CHOP induction in ER stress response. CHO-K1 CHOP-promoter luciferase, tunicamycin-induced, 15-18 h. actives 3.8% (n = 220,000). inhibition, % at 10 µM;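 active = compounds that reduced the stress-induced luciferase reporter signal by more than about 70% of percent inhibition, limit read from the data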
Each line names hits and unclear results; the compound was inactive in the other large screens.

CCOc1cc(C)nc(N2CCCC(C(=O)NCc3ccccc3F)C2)n1 (stereo not given)	CHOP inh 70.7
COc1cccc(NC(=O)Nc2cccc(C(=O)O)c2)c1	CHOP inh 75.7
Cc1ccc(S(=O)(=O)NC(CC(=O)n2nc(C)cc2C)c2ccccc2)cc1 (stereo not given)	CHOP inh 80.4
COc1ccccc1N1CCN(Cc2nc(N)nc(Nc3ccc(C)c(Cl)c3)n2)CC1	CHOP inh 76
COc1ccc(NC(=O)Cc2c(SC)c3ccccc3n2Cc2ccccc2)cc1	CHOP inh 74.1
Cc1cc(N2C3CCC2CC(O)(c2ccc(F)cc2)C3)nc(-c2ccccc2)n1 (stereo not given)	CHOP inh 72
CCOC(=O)N1CCC(N2C(=O)c3ccccc3C2Nc2cc(OC)c(OC)c(OC)c2)CC1 (stereo not given)	Cardio protect 117
Oc1cccc(-c2nc3ccc4ccccc4c3c3c2CCC3)c1	CHOP inh 82
COc1ccccc1CCC(=O)N(C)C1CCCN(Cc2ccccc2F)C1 (stereo not given)	none (no result: CHOP inh)
CCCOc1ccc(-c2csc3nc[nH]c(=O)c23)cc1	none (no result: CHOP inh)
CCCN(CCC)S(=O)(=O)c1ccc(C(=O)Nc2nnc(-c3cc(OC)cc(OC)c3)o2)cc1	Cardio protect 53.8, CHOP inh 85.4
O=C1/C(=C/c2ccccc2)CCCc2ccccc21	CHOP inh 89.2
CC(C)c1ccccc1NC(=O)COC(=O)CNC(=O)c1ccc(Br)cc1	none
COc1ccc2cc(C(=O)NCc3ccco3)c(=Nc3ccc(C(=O)O)cc3)oc2c1	none
Cc1ccc(S(=O)(=O)NCC(C)n2nc(C)cc2C)cc1 (stereo not given)	none (no result: CHOP inh)
CC(C)(C)NC(=S)Nc1ccc(Nc2ccccc2)cc1	CHOP inh 73
COCCNc1nc(Nc2ccc(C)cc2C)c2sccc2n1	none (no result: UPR CHOP act, UPR XBP1 act, CHOP inh)
CC(=O)c1ccc(Cc2ccc(C(C)=O)s2)s1	none (no result: UPR CHOP act, UPR XBP1 act, CHOP inh)
Cc1nn(-c2ccccc2)c(C)c1/C=N/NC(=O)c1cc(-c2ccccc2)n[nH]1	Cardio protect 75.3
CCOCCn1c(SCc2ccc(C)cc2)nc2c1c(=O)[nH]c(=O)n2C	none
CCC(=O)Nc1cc2nn(-c3ccccc3)nc2cc1Cl	CHOP inh 79.0
CC(C)OC(=O)c1cccnc1N1CCN(c2ccc(F)cc2)CC1	CHOP inh 78
Cc1ccc(S(=O)(=O)NN=CC=CC=NNS(=O)(=O)c2ccc(C)cc2)cc1	none (no result: UPR CHOP act, UPR XBP1 act, CHOP inh)
CCOc1ccc(C(c2c(NC(=O)c3ccccc3)sc(C)c2C)N2CCN(CCO)CC2)cc1 (stereo not given)	CHOP inh 83
COc1ccc(CCn2c(NN)nc3c2c(=O)[nH]c(=O)n3C)cc1	none
COc1ccc(N2C(=O)c3ccc(C(=O)OC(C)C)cc3C2=O)cc1	none
C[C@@H]1CN([C@H](C)CO)S(=O)(=O)c2ccc(C#CC3CCCC3)cc2O[C@H]1CN(C)C(=O)Cc1ccccc1	none (no result: UPR CHOP act, UPR XBP1 act, CHOP inh)
O=C(CSc1n[nH]c(-c2ccccc2)n1)c1ccc(O)c(O)c1	Cardio protect 79.5
COc1cccc(NS(=O)(=O)c2c(C)cc(C)cc2C)c1	CHOP inh 94.9
COCCn1c(=NC(=O)c2nc3ccccc3s2)sc2cc(S(C)(=O)=O)ccc21	Cardio protect 57.8
Cc1ccc(OCC(=O)O/N=C(\N)Cc2ccc(Cl)cc2)cc1	CHOP inh 76.9
CC(=O)Nc1cccc(-c2ccnc3c2CC(C)(C(=O)Nc2ccc(Cl)c(C(F)(F)F)c2)O3)c1 (stereo not given)	none (no result: UPR CHOP act, UPR XBP1 act, CHOP inh)
CCOC(=O)c1nnn(-c2nonc2-n2cccc2)c1CN1CCCCC1	CHOP inh 87
CCCCc1cc(=O)oc2cc(C)cc(OCC(=O)N3C[C@H]4C[C@@H](C3)c3cccc(=O)n3C4)c12	none (no result: CHOP inh)
CC(C)N1CCc2c(sc(NC(=O)c3ccc([N+](=O)[O-])o3)c2C(N)=O)C1	none (no result: CHOP inh)
CN1C=CC(C(C(N)=O)c2ccccc2)c2ccccc21 (stereo not given)	none (no result: UPR CHOP act, UPR XBP1 act, CHOP inh)
Cc1ccccc1N=CC1=C(O)c2ccccc2C1=O	CHOP inh 78
C#CC(C)OCC1CNC(=S)O1 (stereo not given)	none (no result: UPR CHOP act, UPR XBP1 act, CHOP inh)
CCOCCn1c(=NC(=O)c2ccc(S(=O)(=O)N3CCOCC3)cc2)sc2cc(S(N)(=O)=O)ccc21	none (no result: CHOP inh)
CCOc1ccc2nc(NC(=O)c3cccc(N4C(=O)CCC4=O)c3)sc2c1	none (no result: UPR CHOP act, UPR XBP1 act, CHOP inh)
O=c1c2nncn2c2cc(C(F)(F)F)ccc2n1CCNc1ncc(C(F)(F)F)cc1Cl	CHOP inh 84.9
CCCS(=O)(=O)NC(=O)C1(C)CCCN(C(=O)c2cc(F)cc(F)c2)C1 (stereo not given)	none (no result: UPR CHOP act, UPR XBP1 act, CHOP inh)
CCC(=O)Nc1cccc(-c2cnc3ccccc3n2)c1	none
COc1cccc(-c2nc(NC(C)C)c3ccccc3n2)c1O	none
CCOc1cc(OCC)cc(C(=O)N2CCC[C@H]2C(=O)N2CCC[C@H]2C(=O)N(C)Cc2ccccc2)c1	none (no result: UPR CHOP act, UPR XBP1 act, Cardio protect, CHOP inh)
COc1cc(Nc2ccn3nccc3n2)cc(OC)c1OC	none (no result: UPR CHOP act, UPR XBP1 act, CHOP inh)
Cc1ccc(C(C)C)c(OCC(=O)NN=C2CCCCCCC2)c1	CHOP inh 83
CCC[C@H]1NC(=O)[C@H](C)N(C)C(=O)C(C)(C)C(=O)C(C)NC(=O)[C@H](Cc2ccc(OC)cc2)N(C)C(=O)[C@H](C(C)C)N(C)C(=O)CNC(=O)[C@H](CC(C)C)N(C)C(=O)CNC(=O)[C@H]([C@@H](C)CC)OC(=O)[C@H]1C (stereo not given in full)	UPR CHOP act 43.6 (no result: hiPSC survival, Cardio protect, CHOP inh)
CCSC1OC(C(COC(C)=O)OC(C)=O)C(OC(C)=O)C1NC(C)=S (stereo not given)	none (no result: UPR CHOP act, UPR XBP1 act, CHOP inh)
O=C(CCc1nc2ccccc2c(=O)[nH]1)OCc1ccc(-c2ccccc2)cc1	none
CC(C)=CCOc1ccc2c(C)c(CCC(=O)N3C[C@H]4C[C@@H](C3)c3cccc(=O)n3C4)c(=O)oc2c1C	none (no result: UPR CHOP act, UPR XBP1 act, CHOP inh)
COc1ccc(NC(=O)Cn2cnc3c(cnn3-c3ccc(C)c(C)c3)c2=O)c(OC)c1	CHOP inh 81.6
Cc1cc(C)c(C(=O)COC(=O)c2cccc(S(=O)(=O)N3CCOCC3)c2)cc1C	none (no result: UPR CHOP act, UPR XBP1 act, CHOP inh)
COc1cccc(-c2cc3nc(C)cc(N4CCN(C(=O)c5ccoc5)CC4)n3n2)c1	none (no result: UPR CHOP act, UPR XBP1 act, CHOP inh)
COc1cccc(-c2nc(Oc3cccc(C)c3C)c3ccccc3n2)c1O	CHOP inh 82
OC(c1ccc(Cl)cc1)c1ncc(-c2cccc(C(F)(F)F)c2)[nH]1 (stereo not given)	hiPSC survival 24.7 (no result: UPR CHOP act, UPR XBP1 act, CHOP inh)
Cc1ccc(Cn2ncc3c(N4CCN(Cc5ccc(Cl)cc5)CC4)ncnc32)cc1	CHOP inh 79.1
CCCCn1nnnc1C1(C)CCC(=O)N1Cc1cc(OC)ccc1OC (stereo not given)	none (no result: UPR CHOP act, UPR XBP1 act, Cardio protect, CHOP inh)
Cc1cc(C)n(-c2nc(NC(C)C)nc(NC(C)C)n2)n1	none
Clc1ccc(CN2CCCCCCC2)cc1Cl	CHOP inh 79.1
Cc1cccc(N2CCN(C(c3cccs3)c3nnnn3C(C)(C)C)CC2)c1C (stereo not given)	CHOP inh 77.4
Cc1ccc(CSc2nc3c(c(=O)[nH]c(=O)n3C)n2CCC(C)C)cc1	CHOP inh 106.0
COc1ccc(-c2oc3ncnc(NCCN4CCOCC4)c3c2-c2ccc(OC)cc2)cc1	Cardio protect 74.9 (no result: CHOP inh)
